Calls of active or inactive are those of the source. No cut-off for these calls is given here.
What was measured:
[1] = test system: A549; assay: Cytotoxicity against human A549 cells assessed as growth inhibition at 10 uM after 48 hrs by MTT assay relative to control; type: functional; details: A549, 48 h, read-out: GI
Summary of the method: (§1)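 Single-concentration MTT screen. Cells were seeded, allowed to adhere for 24 h, and exposed to compound for 48 h. MTT (5 mg/mL) was added for the last 4 h, then DMSO, with absorbance read at 570 nm. Result is inhibition rate (%) at the stated concentration; mean of three independent experiments.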

[2] = test system: HepG2; assay: Cytotoxicity against human HepG2 cells assessed as growth inhibition after 48 hrs by MTT assay; type: functional, cell-based; details: HepG2, 48 h
Summary of the method: (§2)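 Cells seeded at 5.0 × 10^4/ml and left 24 h to adhere, then exposed to a range of test-compound concentrations for 44 h. MTT (5 mg/mL) was added for a further 4 h at 37 °C. Supernatant was removed, DMSO added, and OD read at 570 nm. IC50 after 48 h total exposure; mean ± SD, n = 3.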

[3] = test system: MDA-MB-231; assay: Cytotoxicity against human MDA-MB-231 cells assessed as growth inhibition at 10 uM after 48 hrs by MTT assay relative to control; type: functional; details: MDA-MB-231, 48 h, read-out: GI; summary of the method: as §1
[4] = test system: HepG2; assay: Cytotoxicity against human HepG2 cells assessed as growth inhibition at 10 uM after 48 hrs by MTT assay relative to control; type: functional; details: HepG2, 48 h, read-out: GI; summary of the method: as §1
[5] = test system: WRL68; assay: Cytotoxicity against human WRL68 cells assessed as growth inhibition after 48 hrs by MTT assay; type: cell-based; details: WRL68, 48 h; summary of the method: as §2
[6] = test system: MDA-MB-231; assay: Cytotoxicity against human MDA-MB-231 cells assessed as growth inhibition after 48 hrs by MTT assay; type: functional, cell-based; details: MDA-MB-231, 48 h; summary of the method: as §2
[7] = test system: A549; assay: Cytotoxicity against human A549 cells assessed as growth inhibition after 48 hrs by MTT assay; type: functional, cell-based; details: A549, 48 h; summary of the method: as §2
[8] = test system: HK-2; assay: Cytotoxicity against human HK2 cells assessed as growth inhibition after 48 hrs by MTT assay; type: cell-based; details: HK-2, 48 h; summary of the method: as §2
[9] = test system: HCT-116; assay: Cytotoxicity against human HCT116 cells assessed as growth inhibition after 48 hrs by MTT assay; type: functional, cell-based; details: HCT-116, 48 h; summary of the method: as §2
[10] = test system: A549; assay: Cytotoxicity against human A549 cells assessed as growth inhibition at 5 uM after 24 hrs in presence of nitric oxide scavenger carboxy-PTIO by MTT assay
[11] = Drug metabolism in human A549 cells assessed as nitric oxide production at 5 uM after 24 hrs in presence of nitric oxide scavenger carboxy-PTIO by Griess assay; type: ADME, cell-based; details: a549, 24 h
Summary of the method: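 A549 cells were pre-incubated with the NO scavenger carboxy-PTIO (50 μM) for 1 h, then treated with compound (5 μM) for 24 h. Proliferation was read by MTT and NO by Griess assay (nitrite/nitrate); mean ± SD of three independent experiments.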

[12] = Drug metabolism in human A549 cells assessed as nitric oxide production at 5 uM after 24 hrs by Griess assay; type: ADME, cell-based; details: a549, 24 h
Summary of the method: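 A549 cells were plated at 5.0 × 10^4/ml and treated in triplicate with compound at 5 μM for varying times up to 24 h. NO release was quantified as nitrite plus nitrate by Griess assay (commercial kit); mean ± SD, n = 3.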

[13] = test system: A549; assay: Induction of apoptosis in human A549 cells assessed as late apoptotic cells at 2 uM after 24 hrs by FITC-annexin V/propidium iodide staining-based flow cytometric analysis (reference value: 0.36%); type: functional
[14] = test system: A549; assay: Induction of apoptosis in human A549 cells assessed as viable cells at 2 uM after 24 hrs by FITC-annexin V/propidium iodide staining-based flow cytometric analysis (reference value: 97.7%); type: functional; details: A549, 24 h, read-out: Activity
[15] = test system: A549; assay: Induction of apoptosis in human A549 cells assessed as late apoptotic cells at 4 uM after 24 hrs by FITC-annexin V/propidium iodide staining-based flow cytometric analysis (reference value: 0.36%); type: functional
[16] = test system: A549; assay: Induction of apoptosis in human A549 cells assessed as viable cells at 1 uM after 24 hrs by FITC-annexin V/propidium iodide staining-based flow cytometric analysis (reference value: 97.7%); type: functional; details: A549, 24 h, read-out: Activity
[17] = test system: A549; assay: Induction of apoptosis in human A549 cells assessed as early apoptotic cells at 4 uM after 24 hrs by FITC-annexin V/propidium iodide staining-based flow cytometric analysis (reference value: 1.87%); type: functional
[18] = test system: A549; assay: Induction of apoptosis in human A549 cells assessed as early apoptotic cells at 2 uM after 24 hrs by FITC-annexin V/propidium iodide staining-based flow cytometric analysis (reference value: 1.87%); type: functional
[19] = test system: A549; assay: Induction of apoptosis in human A549 cells assessed as late apoptotic cells at 1 uM after 24 hrs by FITC-annexin V/propidium iodide staining-based flow cytometric analysis (reference value: 0.36%); type: functional
[20] = test system: A549; assay: Induction of apoptosis in human A549 cells assessed as necrotic cells at 2 uM after 24 hrs by FITC-annexin V/propidium iodide staining-based flow cytometric analysis (reference value: 0.055%); type: functional
[21] = test system: A549; assay: Induction of apoptosis in human A549 cells assessed as viable cells at 4 uM after 24 hrs by FITC-annexin V/propidium iodide staining-based flow cytometric analysis (reference value: 97.7%); type: functional; details: A549, 24 h, read-out: Activity
[22] = test system: A549; assay: Induction of apoptosis in human A549 cells assessed as increase in late apoptotic cells after 24 hrs by FITC-annexin V/propidium iodide staining-based flow cytometric analysis; type: functional, cell-based
[23] = test system: A549; assay: Induction of apoptosis in human A549 cells assessed as necrotic cells at 1 uM after 24 hrs by FITC-annexin V/propidium iodide staining-based flow cytometric analysis (reference value: 0.055%); type: functional
[24] = test system: A549; assay: Induction of apoptosis in human A549 cells assessed as early apoptotic cells at 1 uM after 24 hrs by FITC-annexin V/propidium iodide staining-based flow cytometric analysis (reference value: 1.87%); type: functional
[25] = test system: A549; assay: Induction of reactive oxygen species formation in human A549 cells at 5 uM after 24 hrs by DCFH-DA probe-based flow cytometric analysis relative to control; type: functional
[26] = test system: A549; assay: Induction of apoptosis in human A549 cells assessed as necrotic cells at 4 uM after 24 hrs by FITC-annexin V/propidium iodide staining-based flow cytometric analysis (reference value: 0.055%); type: functional
[27] = test system: A549; assay: Cytotoxicity against human A549 cells assessed as growth inhibition at 20 uM after 48 hrs by MTT assay relative to control; type: functional; details: A549, 48 h, read-out: GI; summary of the method: as §1
[28] = test system: MDA-MB-231; assay: Cytotoxicity against human MDA-MB-231 cells assessed as growth inhibition at 20 uM after 48 hrs by MTT assay relative to control; type: functional; details: MDA-MB-231, 48 h, read-out: GI; summary of the method: as §1
[29] = test system: HepG2; assay: Cytotoxicity against human HepG2 cells assessed as growth inhibition at 20 uM after 48 hrs by MTT assay relative to control; type: functional; details: HepG2, 48 h, read-out: GI; summary of the method: as §1

Structure (SMILES) | inhibition of growth at 10 µM [1] [%] | IC50 [2] [µM] | inhibition of growth at 10 µM [3] [%] | inhibition of growth at 10 µM [4] [%] | IC50 [5] [µM] | IC50 [6] [µM] | IC50 [7] [µM] | IC50 [8] [µM] | IC50 [9] [µM] | further results
CC1=C(CCC(=O)OCO/[N+]([O-])=N/N2CCCC2)C(=O)c2c(O)cccc2C1=O | 32.9 | 17.8 | 31.6 | 29.8 | 19.5 | 15.2 | 16.4 | 25.6 | 17.2 | –
CC1=C(CCC(=O)OCCCO/[N+]([O-])=N/N2CCOCC2)C(=O)c2c(O)cccc2C1=O | 26.9 | – | 28.6 | 28 | – | – | – | – | – | –
CC1=C(CCC(=O)OCCCCO/[N+]([O-])=N/N2CCOCC2)C(=O)c2c(O)cccc2C1=O | 24.4 | – | 29.4 | 28.8 | – | – | – | – | – | –
CC1=C(CCC(=O)OCCO/[N+]([O-])=N/N2CCOCC2)C(=O)c2c(O)cccc2C1=O | 30.3 | – | 35.7 | 32.5 | – | – | – | – | – | –
CC1=C(CCCC(=O)OCO/[N+]([O-])=N/N2CCCCC2)C(=O)c2c(O)cccc2C1=O | 86.7 | 6.68 | 83.6 | 80.3 | > 40 | 4.92 | 4.27 | 17.7 | 5.26 | growth inhibition (GI) [10]: inactive; Drug metabolism [11]: Metabolite_Notdetected; Drug metabolism [12]: Metabolite_Detected
CC1=C(CCCC(=O)OCO/[N+]([O-])=N/N2CCCC2)C(=O)c2c(O)cccc2C1=O | 65.6 | 7.12 | 70.8 | 69.7 | 16.6 | 6.97 | 9.24 | 18.1 | 9.32 | –
CC1=C(CCCC(=O)OCCO/[N+]([O-])=N/N2CCOCC2)C(=O)c2c(O)cccc2C1=O | 23.7 | – | 26.2 | 25 | – | – | – | – | – | –
CC1=C(CCCC(=O)OCCCCO/[N+]([O-])=N/N2CCOCC2)C(=O)c2c(O)cccc2C1=O | 38.2 | – | 30.6 | 32.2 | – | – | – | – | – | –
CC1=C(CCC(=O)OCO/[N+]([O-])=N/N2CCOCC2)C(=O)c2c(O)cccc2C1=O | 40.3 | 16.5 | 37.2 | 31.3 | 19.3 | 13.5 | 12.3 | 24.6 | 15.6 | –
CC1=C(CCCC(=O)OCO/[N+]([O-])=N/N2CCOCC2)C(=O)c2c(O)cccc2C1=O | 91.2 | 5.52 | 88.3 | 75.4 | > 40 | 4.12 | 3.48 | 23.5 | 4.21 | Activity [13]: 10.1%; viability at 2 µM [14]: 79.6%; growth inhibition (GI) [10]: inactive; Drug metabolism [11]: Metabolite_Notdetected; Activity [15]: 30.3%; viability at 1 µM [16]: 92.2%; Activity [17]: 6.93%; Activity [18]: 3.74%; Activity [19]: 4.18%; Drug metabolism [12]: Metabolite_Detected; Activity [20]: 6.53%; viability at 4 µM [21]: 45.4%; Activity [22]: Dose-dependent effect; Activity [23]: 1.56%; Activity [24]: 2.09%; fold change (FC) [25]: 1.64; Activity [26]: 17.3%
[O-]/[N+](=N\OCCl)N1CCOCC1 | 19.1 | – | 13.3 | 16.4 | – | – | – | – | – | –
CC1=C(CCC(=O)OCO/[N+]([O-])=N/N2CCCCC2)C(=O)c2c(O)cccc2C1=O | 45 | 14.4 | 40.1 | 35.1 | 28.2 | 11.7 | 10.8 | 27.7 | 20.2 | –
CC1=CC(=O)c2c(O)cccc2C1=O [PLUMBAGIN] | 60.7 | 9.17 | 73.8 | 58.9 | 15.4 | 6.5 | 8.9 | 23.6 | 9.8 | fold change (FC) [25]: 1.34
CC1=C(CCCC(=O)OCCCO/[N+]([O-])=N/N2CCOCC2)C(=O)c2c(O)cccc2C1=O | 11.3 | – | 9.5 | 8.2 | – | – | – | – | – | –
[O-]/[N+](=N\OCCl)N1CCCCC1 | 10.8 | – | 11.4 | 17.6 | – | – | – | – | – | –
CC1=C(CCCC(=O)O)C(=O)c2c(O)cccc2C1=O | – | – | – | – | – | – | – | – | – | inhibition of growth at 20 µM [27]: 8.5%; inhibition of growth at 20 µM [28]: 9.9%; inhibition of growth at 20 µM [29]: 28.6%

Source: ChEMBL document CHEMBL4152263, “Novel anticancer hybrids from diazen-1-ium-1,2-diolate nitric oxide donor and ROS inducer plumbagin: Design, synthesis and biological evaluations” (Eur J Med Chem, 2018)
